Reference: ChEMBL document CHEMBL1777695, “Design and synthesis of pironetin analogues with simplified structure and study of their interactions with microtubules” (Eur J Med Chem, 2011)
Active and inactive are the calls of the source. No cut-off for these calls is given here.

Tests used:
[1] = tested on: A549; assay: Induction of microtubule cytoskeleton depolymerization in human A549 cells at 200 uM after 4 hrs by immunofluorescence assay; format: cell-based
[2] = tested on: A549; assay: Induction of abberant mitosis in human A549 cells assessed as metaphase mitotic cells with DNA forming a ring surrounding mono-aster of microtubule at 200 uM after 4 hrs relative to control; format: functional, cell-based
Outline: (§1)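 A549 cells grown overnight on coverslips, then treated 4 h with ligand (50 nM or 200 µM) or DMSO vehicle. Cells permeabilized with Triton X-100 and fixed in 3.7% formaldehyde. Microtubules stained with DM1A anti-α-tubulin antibody and DNA with Hoechst 33342. Spindle and microtubule morphology examined by epifluorescence microscopy.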

[3] = tested on: A2780; assay: Resistance index, ratio of IC50 for human compound-resistant A2780AD cells to IC50 for human compound-sensitive A2780 cells
[4] = tested on: A549; assay: Induction of abberant mitosis in human A549 cells assessed as metaphase mitotic cells with type III mitotic spindles at 200 uM after 4 hrs relative to control; format: functional, cell-based; outline: as §1
[5] = Cytotoxicity against compound-resistant human A2780AD cells after 24 hrs by MTT assay; format: functional, cell-based; settings: A2780 ADR
Outline: (§2)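 MTT proliferation assay in ovarian carcinoma A2780 and P-glycoprotein-overexpressing A2780AD cells, grown in RPMI 1640 with 10% FCS, glutamine, antibiotics and 0.25 units/mL bovine insulin. IC50 (50% inhibition of proliferation) is the mean ± standard error of two independent experiments in duplicate. Relative resistance is IC50 in A2780AD divided by IC50 in A2780.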

[6] = Displacement of pironetin from tubulin in cell-free system assessed as bound pironetin concentration at 200 uM after 15 mins by HPLC method
Outline: (§3)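 Tubulin (25 µM in GAB: 3.4 M glycerol, 10 mM sodium phosphate, 1 mM EGTA, 1 mM GTP, pH 6.5) preincubated 15 min at 37 °C with 200 µM analogue or DMSO. 30 µM pironetin then added for a further 15 min. Docetaxel (10 µM) added as internal standard. Unreacted pironetin extracted three times with CH2Cl2 and quantified by reverse-phase HPLC, UV at 230 nm. Mean of three measurements ± SE.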

[7] = Displacement of pironetin from tubulin in cell-free system assessed as unbound pironetin concentration at 200 uM after 15 mins by HPLC method; outline: as §3
[8] = tested on: A549; assay: Cell cycle arrest in human A549 cells assessed as minimum concentration required to induce accumulation at G2/M phase after 20 hrs by propidium iodide staining-based flow cytometry; format: functional
Outline: (§4)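 A549 cells (RPMI 1640, 10% FCS, glutamine, antibiotics) exposed 20 h to ligand or vehicle. Cells fixed, RNase-treated and stained with propidium iodide. DNA content read by flow cytometry. The lowest concentration giving maximal G2/M arrest is reported.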

[9] = Inhibition of tubulin assembly assessed as concentration of tubulin required to produce assembly at 100 uM after 30 mins
Outline: (§5)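 Purified tubulin (20 µM) incubated 30 min at 37 °C in GAB (3.4 M glycerol, 10 mM sodium phosphate, 1 mM EGTA, 1 mM GTP, pH 6.5) with 25 µM pironetin or docetaxel, 100 µM analogue, or DMSO vehicle. Critical concentration for assembly determined. Mean of five measurements ± SE.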

[10] = tested on: A2780; assay: Cytotoxicity against compound-sensitive human A2780 cells after 24 hrs by MTT assay; format: functional, cell-based; settings: A2780, 24 h; outline: as §2
[11] = Binding affinity to tubulin after 15 min; outline: as §3
[12] = Inhibition of tubulin assembly assessed as concentration of tubulin required to produce assembly at 25 uM after 30 mins; outline: as §5
[13] = tested on: A549; assay: Induction of microtubule cytoskeleton depolymerization in human A549 cells at 50 nM after 4 hrs by immunofluorescence assay; format: cell-based; outline: as §1
[14] = tested on: A549; assay: Induction of apoptosis in human A549 cells after 20 hrs; format: functional, cell-based
[15] = tested on: A549; assay: Induction of abberant mitosis in human A549 cells assessed as metaphase mitotic cells with type III mitotic spindles at 50 nM after 4 hrs relative to control; format: functional, cell-based; outline: as §1
[16] = tested on: A549; assay: Induction of abberant mitosis in human A549 cells assessed as metaphase mitotic cells with DNA forming a ring surrounding mono-aster of microtubule at 50 nM after 4 hrs relative to control; format: functional, cell-based; outline: as §1
[17] = tested on: A549; assay: Cell cycle arrest in human A549 cells assessed accumulation at G2/M phase at 50 nM after 20 hrs by propidium iodide staining-based flow cytometry; format: functional; outline: as §4

In the case of CCCCC[C@H](CCC[C@@H]1CC=CC(=O)O1)OC, the Activity [1] is reported as “Active”, the Activity [2] is reported as “Active” and the “Ratio IC50” value [3] is reported as 1.42. The Activity [4] was “Active”, the IC50 [5] was 20.5 µM and the Activity [6] was 10 µM. The Activity [7] was 15 µM, the Activity [8] was 50 µM and the Activity [9] was 3.79 µM. The IC50 [10] was 14.4 µM.
For C/C=C/C[C@H](C)[C@@H](OC)[C@@H](C)[C@H](O)C[C@H]1OC(=O)C=C[C@H]1CC [PIRONETIN], the Activity [11] was 23.4 µM, the “Ratio IC50” value [3] was 1 and the IC50 [5] was 0.003 µM. For the same compound, the Activity [12] was greater than 15 µM, the IC50 [10] was 0.0029 µM and the Activity [13] was “Active”. The Activity [14] was “inactive”, the Activity [15] was “Active” and the Activity [16] was “Active”. The Activity [17] was “Active”.
In the case of CCCCC[C@H](CCC[C@H]1CC=CC(=O)O1)OC, the Activity [1] is reported as “Active”, the Activity [2] is reported as “Active” and the “Ratio IC50” value [3] is reported as 0.7. The Activity [4] was “Active”, the IC50 [5] was 12.2 µM and the Activity [6] was 10 µM. It also gave an Activity [7] of 15 µM, an Activity [8] of 50 µM and an Activity [9] of 3.85 µM. It also gave an IC50 [10] of 17.1 µM.
With CCCCC[C@H](C[C@H](O)C[C@H]1CC=CC(=O)O1)OC the “Ratio IC50” value [3] was 1.3, the IC50 [5] was 57.5 µM and the Activity [6] was 4 µM. It also gave an Activity [7] of 10 µM, an Activity [8] of 100 µM and an Activity [9] of 3.39 µM. For the same compound, the IC50 [10] was 44 µM and the Activity [14] was “inactive”.
In the case of CCCCC[C@@H](C[C@@H](O)C[C@H]1CC=CC(=O)O1)OC, the “Ratio IC50” value [3] is reported as 0.74, the IC50 [5] is reported as 25.2 µM and the Activity [8] is reported as 200 µM. The IC50 [10] was 33.7 µM and the Activity [14] was “inactive”.
With CCCCC[C@@H](C[C@H](O)C[C@H]1CC=CC(=O)O1)OC the “Ratio IC50” value [3] was 0.89, the IC50 [5] was 48 µM and the Activity [8] was 200 µM. For the same compound, the IC50 [10] was 53.7 µM and the Activity [14] was “inactive”.
With CCCCC[C@H](C[C@@H](O)C[C@@H]1CC=CC(=O)O1)OC the “Ratio IC50” value [3] was 1.67, the IC50 [5] was 91.5 µM and the Activity [8] was 200 µM. The IC50 [10] was 54.5 µM and the Activity [14] was “inactive”.
In the case of CC(=O)O[C@H]1C(=O)[C@@]2(C)[C@H]([C@H](OC(=O)c3ccccc3)[C@]3(O)C[C@H](OC(=O)[C@H](O)[C@@H](NC(=O)c4ccccc4)c4ccccc4)C(C)=C1C3(C)C)[C@]1(OC(C)=O)CO[C@@H]1C[C@@H]2O [PACLITAXEL], the “Ratio IC50” value [3] is reported as 1157, the IC50 [5] is reported as 0.949 µM and the IC50 [10] is reported as 0.00082 µM.
For CCCCC[C@@H](C[C@@H](O)C[C@@H]1CC=CC(=O)O1)OC, the Activity [1] was “Active”, the Activity [2] was “Active” and the “Ratio IC50” value [3] was 0.93. The Activity [4] was “Active”, the IC50 [5] was 46.3 µM and the Activity [8] was 200 µM. The IC50 [10] was 49.4 µM and the Activity [14] was “inactive”.
With CCCCC[C@@H](C[C@H](O)C[C@@H]1CC=CC(=O)O1)OC the “Ratio IC50” value [3] was 0.74, the IC50 [5] was 26.3 µM and the Activity [6] was 4 µM. For the same compound, the Activity [7] was 10 µM, the Activity [8] was 100 µM and the IC50 [10] was 35.4 µM. For the same compound, the Activity [14] was “inactive”.
For CCCCC[C@H](C[C@@H](O)C[C@H]1CC=CC(=O)O1)OC, the “Ratio IC50” value [3] was 0.62, the IC50 [5] was 18.1 µM and the Activity [8] was 100 µM. The Activity [9] was 3.44 µM, the IC50 [10] was 28.9 µM and the Activity [14] was “inactive”.
For CCCCC[C@@H](CCC[C@@H]1CC=CC(=O)O1)OC, the “Ratio IC50” value [3] was 0.77, the IC50 [5] was 11.5 µM and the Activity [6] was 10 µM. For the same compound, the Activity [7] was 15 µM, the Activity [8] was 50 µM and the Activity [9] was 3.75 µM. For the same compound, the IC50 [10] was 14.9 µM and the Activity [14] was “inactive”.
With CCCCC[C@H](C[C@H](O)C[C@@H]1CC=CC(=O)O1)OC the “Ratio IC50” value [3] was 1.3, the IC50 [5] was 30 µM and the Activity [6] was 4 µM. The Activity [7] was 10 µM, the Activity [8] was 100 µM and the IC50 [10] was 22.9 µM. For the same compound, the Activity [14] was “inactive”.
With CCCCC[C@@H](CCC[C@H]1CC=CC(=O)O1)OC the Activity [1] was “Active”, the Activity [2] was “Active” and the “Ratio IC50” value [3] was 0.45. The Activity [4] was “Active”, the IC50 [5] was 9 µM and the Activity [8] was 50 µM. The Activity [9] was 3.73 µM, the IC50 [10] was 20.6 µM and the Activity [14] was “inactive”.
In the case of CC(=O)O[C@@]12CO[C@@H]1C[C@H](O)[C@@]1(C)C(=O)[C@H](O)C3=C(C)[C@@H](OC(=O)[C@H](O)[C@@H](NC(=O)OC(C)(C)C)c4ccccc4)C[C@@](O)([C@@H](OC(=O)c4ccccc4)[C@H]21)C3(C)C, the Activity [12] is reported as 0.4 µM.
